Experimental data reported in ChEMBL document CHEMBL1149388, “Synthesis and structure-activity relationships of 3-[(2-methyl-1,3-thiazol-4-yl)ethynyl]pyridine analogues as potent, noncompetitive metabotropic glutamate receptor subtype 5 antagonists; search for cocaine medications” (J Med Chem, 2006).
The source made the active and inactive calls. The calls are words filed in the database; no cut-off is given here.

Tests used:
[1] = target: Metabotropic glutamate receptor 5 (Rattus norvegicus) (UniProt P31424); test: Activity in agonist-induced phosphoinositide hydrolysis in CHO cells expressing mGluR5a
Rattus norvegicus = organism: Rattus norvegicus; test: Ability to prevent reinstatement of cocaine-seeking behavior by environmental stimuli associated with cocaine availability in Wistar rat; format: functional, organism-based
How it was run: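 Adult male Wistar rats with jugular catheters trained to self-administer cocaine (0.25 mg/kg/infusion) under FR4 in daily 2 h sessions. Extinction continued until active-lever responding fell below 20% of baseline for 3 consecutive days. Cue-induced reinstatement was then tested 30 min after i.p. pretreatment with 5 or 10 mg/kg or vehicle (5% emulphor in saline). Active-lever responses were analysed by one-way ANOVA with Tukey tests.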

[2] = target: Metabotropic glutamate receptor 5 (Rattus norvegicus, UniProt P31424); test: Displacement of [3H]MPEP from mGluR5 in rat brain membranes; format: cell membranes
[3] = target: Metabotropic glutamate receptor 5 (Homo sapiens, UniProt P41594); test: Displacement of [3H]MPEP from cloned human mGluR5 transfected in HEK293-T cells; format: cell-based
How it was run: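 HEK293-T cells transiently transfected with cloned mGluR5 cDNA. Binding used 3.0 nM [3H]-MPEP with varying unlabeled ligand in 50 mM Tris-Cl, 0.9% NaCl, pH 7.4, incubated 90 min at 20 °C. Membranes were harvested on PEI-pretreated GF/C filters and counted by scintillation to obtain Ki.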

Sequence of Metabotropic glutamate receptor 5 (Rattus norvegicus) (P31424 whole entry, looked up): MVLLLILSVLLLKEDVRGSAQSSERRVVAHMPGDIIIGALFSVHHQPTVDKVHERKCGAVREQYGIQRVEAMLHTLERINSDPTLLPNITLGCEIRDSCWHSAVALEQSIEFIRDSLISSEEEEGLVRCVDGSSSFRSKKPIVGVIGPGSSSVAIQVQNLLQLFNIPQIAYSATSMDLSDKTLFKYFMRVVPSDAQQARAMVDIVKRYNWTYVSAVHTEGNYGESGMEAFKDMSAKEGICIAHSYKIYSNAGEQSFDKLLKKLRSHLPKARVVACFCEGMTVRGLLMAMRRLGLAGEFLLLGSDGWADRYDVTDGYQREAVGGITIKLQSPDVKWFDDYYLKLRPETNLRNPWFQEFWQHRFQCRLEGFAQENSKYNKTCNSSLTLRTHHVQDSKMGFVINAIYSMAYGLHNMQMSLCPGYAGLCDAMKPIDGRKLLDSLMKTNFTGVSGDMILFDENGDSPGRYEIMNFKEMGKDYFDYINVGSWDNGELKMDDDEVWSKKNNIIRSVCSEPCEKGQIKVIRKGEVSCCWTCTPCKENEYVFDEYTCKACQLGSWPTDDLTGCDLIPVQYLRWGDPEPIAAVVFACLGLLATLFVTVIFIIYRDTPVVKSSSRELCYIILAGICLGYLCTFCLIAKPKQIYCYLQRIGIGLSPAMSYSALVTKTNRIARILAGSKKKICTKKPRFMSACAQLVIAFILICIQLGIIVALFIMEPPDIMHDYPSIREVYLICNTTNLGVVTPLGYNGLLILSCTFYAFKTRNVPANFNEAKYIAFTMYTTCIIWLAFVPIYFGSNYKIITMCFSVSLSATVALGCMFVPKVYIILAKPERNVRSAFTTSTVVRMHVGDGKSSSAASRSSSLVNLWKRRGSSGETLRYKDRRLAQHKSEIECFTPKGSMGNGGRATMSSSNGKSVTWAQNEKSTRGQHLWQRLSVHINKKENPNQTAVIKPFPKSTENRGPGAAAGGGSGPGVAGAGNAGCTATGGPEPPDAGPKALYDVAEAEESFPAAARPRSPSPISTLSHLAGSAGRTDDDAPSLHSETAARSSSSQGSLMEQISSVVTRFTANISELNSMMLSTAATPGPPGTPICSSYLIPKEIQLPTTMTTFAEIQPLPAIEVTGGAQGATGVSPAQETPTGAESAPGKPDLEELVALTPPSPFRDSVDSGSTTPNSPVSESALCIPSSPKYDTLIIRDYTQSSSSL
Sequence of Metabotropic glutamate receptor 5 (Rattus norvegicus, UniProt P31424) (P31424 whole entry): as the sequence (P31424 whole entry, looked up) above
Sequence of Metabotropic glutamate receptor 5 (Homo sapiens, UniProt P41594) (P41594 whole entry): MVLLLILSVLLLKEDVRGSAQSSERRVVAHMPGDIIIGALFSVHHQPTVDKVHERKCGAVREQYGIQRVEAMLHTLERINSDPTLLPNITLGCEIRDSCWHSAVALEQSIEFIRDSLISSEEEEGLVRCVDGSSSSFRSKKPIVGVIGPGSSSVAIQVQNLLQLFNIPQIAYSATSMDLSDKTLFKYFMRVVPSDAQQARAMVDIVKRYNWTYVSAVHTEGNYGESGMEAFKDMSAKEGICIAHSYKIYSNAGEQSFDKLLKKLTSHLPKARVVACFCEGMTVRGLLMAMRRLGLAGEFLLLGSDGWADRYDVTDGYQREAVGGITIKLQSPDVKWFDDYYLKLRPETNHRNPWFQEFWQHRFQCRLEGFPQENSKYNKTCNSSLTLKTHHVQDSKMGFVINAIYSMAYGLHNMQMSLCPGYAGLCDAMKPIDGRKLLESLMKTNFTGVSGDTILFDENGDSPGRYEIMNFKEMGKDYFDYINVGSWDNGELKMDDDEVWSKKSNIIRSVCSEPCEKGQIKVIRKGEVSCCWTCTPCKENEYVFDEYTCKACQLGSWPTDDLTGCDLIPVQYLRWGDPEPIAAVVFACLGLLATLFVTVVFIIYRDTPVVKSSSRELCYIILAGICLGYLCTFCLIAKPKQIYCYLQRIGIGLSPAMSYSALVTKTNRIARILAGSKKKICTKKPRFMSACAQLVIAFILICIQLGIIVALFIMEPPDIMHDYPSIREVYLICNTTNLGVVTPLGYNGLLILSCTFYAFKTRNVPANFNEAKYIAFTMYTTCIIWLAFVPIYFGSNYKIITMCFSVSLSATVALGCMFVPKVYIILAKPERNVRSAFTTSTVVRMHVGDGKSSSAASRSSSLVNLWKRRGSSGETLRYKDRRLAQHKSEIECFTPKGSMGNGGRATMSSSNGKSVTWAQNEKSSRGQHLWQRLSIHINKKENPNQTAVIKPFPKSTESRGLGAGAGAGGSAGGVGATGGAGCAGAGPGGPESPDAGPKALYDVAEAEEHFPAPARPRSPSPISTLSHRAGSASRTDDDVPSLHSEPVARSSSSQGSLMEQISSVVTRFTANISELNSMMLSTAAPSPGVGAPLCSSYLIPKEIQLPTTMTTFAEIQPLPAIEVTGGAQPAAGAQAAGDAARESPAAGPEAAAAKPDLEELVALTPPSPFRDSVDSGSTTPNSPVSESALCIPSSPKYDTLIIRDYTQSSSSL

| SMILES | IC50 [1] | also measured |
| --- | --- | --- |
| Cc1nc(C#Cc2cnccn2)cs1 | 1830 nM |  |
| Cc1nc(C#Cc2cncc(C#CCO)c2)cs1 | 68.6 nM |  |
| C#Cc1ncccc1C#Cc1csc(C)n1 | 192 nM |  |
| Cc1nc(C#Cc2cccc(Cl)c2)cs1 | 129 nM |  |
| Cc1nc(C#Cc2ccccc2F)cs1 | 140 nM |  |
| Cc1nc(C#Cc2cccnc2)c(C)s1 | 698 nM |  |
| O=C(Nc1nc(C#Cc2cccnc2)cs1)Nc1ccc(F)cc1F | > 10000 nM |  |
| C#Cc1ccc(C#Cc2csc(C)n2)cn1 | 2950 nM |  |
| C#Cc1cncc(C#Cc2csc(C)n2)c1 | 19.2 nM |  |
| C#Cc1nc(C#Cc2cccc(F)c2)cs1 | 2920 nM |  |
| Cc1nc(C#Cc2cccc(F)c2)cs1 | 23 nM |  |
| Cc1nc(C#Cc2cc(F)cc(F)c2)cs1 | 25.3 nM |  |
| Nc1nc(C#Cc2cccnc2)cs1 | 789 nM |  |
| Cc1nc(C#Cc2ccc(OS(C)(=O)=O)nc2)cs1 | 2340 nM |  |
| CCc1sc(C)nc1C#Cc1cccnc1 | 1240 nM |  |
| Cc1nc(C#Cc2cncc(-c3ccc(F)cc3)c2)cs1 | 162 nM |  |
| Cc1nc(C#Cc2cccnc2)co1 | > 10000 nM |  |
| Cc1nc(C#Cc2cccnc2OS(C)(=O)=O)cs1 | > 10000 nM |  |
| COc1ncccc1C#Cc1csc(C)n1 | 228 nM |  |

| SMILES | IC50 [1] | also measured |
| --- | --- | --- |
| Cc1nc(C#Cc2cccnc2)cs1 |  | Activity (Rattus norvegicus): Active |
| Cc1nc(C(=O)Nc2cccc(F)c2)cs1 | > 10000 nM |  |
| Cc1nc(C#Cc2cccnc2)c(-c2ccccc2)s1 | > 10000 nM |  |
| C(#Cc1csc(NCc2ccccc2)n1)c1cccnc1 | > 10000 nM |  |
| Cc1nc(C#Cc2cncnc2)cs1 | 946 nM |  |
| Nc1nc(C#Cc2cccc(F)c2)cs1 | 78.6 nM |  |
| Cc1nc(C#Cc2ccc(-c3ccc(F)cc3)nc2)cs1 | 10.2 nM |  |
| COc1ccccc1C#Cc1csc(C)n1 | 36.3 nM |  |
| Cc1nc(C#Cc2ccc(F)cc2)cs1 | 2970 nM |  |
| Fc1cccc(C#Cc2csc(Br)n2)c1 | 526 nM |  |
| C=Cc1ccc(C#Cc2csc(C)n2)cn1 | > 10000 nM |  |
| Cc1nc(C#Cc2ccsc2)cs1 | 337 nM |  |
| COc1ccc(C#Cc2csc(C)n2)cn1 | 426 nM |  |
| Cc1nc(C#Cc2cccnc2Cl)cs1 | 45.5 nM |  |
| Cc1nc(C#Cc2ccc(F)cn2)cs1 | 1090 nM |  |
| Fc1cccc(C#Cc2csc(-c3cc(F)cc(F)c3)n2)c1 | > 10000 nM |  |
| Cc1nc(C#Cc2ccc(Cl)nc2)cs1 | > 10000 nM |  |
| Cc1nc(C#Cc2cccc(C#N)c2)cs1 | 0.94 nM | Ki [2]: 0.25 nM; Ki [3]: 0.37 nM |
| Cc1nc(C#Cc2cccc(F)c2)co1 | > 10000 nM |  |

| SMILES | IC50 [1] | also measured |
| --- | --- | --- |
| C=Cc1cncc(C#Cc2csc(C)n2)c1 | 2.01 nM | Ki [2]: 0.71 nM; Ki [3]: 1 nM |
| Cc1nc(C#Cc2cccc(OC(F)(F)F)c2)cs1 | 266 nM |  |
| OCC#Cc1nc(C#Cc2cccc(F)c2)cs1 | > 10000 nM |  |
| Cc1nc(C#Cc2cccc(C(N)=O)c2)cs1 | 1000 nM |  |
| CC(=O)Nc1nc(C#Cc2cccnc2)cs1 | 1920 nM |  |
| COc1ccc(-c2cncc(C#Cc3csc(C)n3)c2)cc1 | 225 nM |  |
| Cc1nc(C#Cc2ccc3[nH]ccc3c2)cs1 | > 10000 nM |  |
| COC(=O)Nc1nc(C#Cc2cccnc2)cs1 | > 10000 nM |  |
| Cc1nc(C(=O)Nc2cccnc2)cs1 | > 10000 nM |  |
| Cc1nc(C#Cc2cncc(Br)c2)cs1 | 60 nM |  |
| Cc1nc(C#Cc2cccc(C(F)(F)F)c2)cs1 | 413 nM |  |
| Cc1nc(C#Cc2cnc3ccccc3c2)cs1 | > 10000 nM |  |
| Cc1nc(C#Cc2ccc3nccnc3c2)cs1 | > 10000 nM |  |
| Cc1nc(C#Cc2ccc(F)nc2)cs1 | 833 nM |  |
| COc1cccc(C#Cc2csc(C)n2)c1 | 49 nM |  |
| Cc1nc(C#Cc2cccs2)cs1 | 475 nM |  |
| Cc1nc(/C=C/c2cccnc2)cs1 | 3090 nM |  |
| Cc1nc(C#Cc2cccc(O)c2)cs1 | 654 nM |  |
| CC(=O)Nc1cccc(C#Cc2csc(C)n2)c1 | 2020 nM |  |
